{"source": "ChEMBL document CHEMBL1275566", "about": "“MexCD-OprJ multidrug efflux system of Pseudomonas aeruginosa: involvement in chlorhexidine resistance and induction by membrane-damaging agents dependent upon the AlgU stress response sigma factor” (2008)", "key": {"Pseudomonas aeruginosa [1]": {"system": "Pseudomonas aeruginosa", "experiment": "Induction of mexCD-oprJ expression in Pseudomonas aeruginosa PAO1 K767 at 100 ug/ml after 2.5 hrs by semiquantitative RT-PCR", "type": "functional, organism-based"}, "Pseudomonas aeruginosa [2]": {"system": "Pseudomonas aeruginosa", "experiment": "Induction of mexCD-oprJ expression in Pseudomonas aeruginosa PAO1 K767 at 3 ug/ml after 2.5 hrs by semiquantitative RT-PCR", "type": "functional, organism-based"}, "Pseudomonas aeruginosa [3]": {"system": "Pseudomonas aeruginosa", "experiment": "Induction of mexCD-oprJ expression in Pseudomonas aeruginosa K2895 harboring plasmid pMMB206 carrying AlgU gene", "type": "functional, organism-based"}, "Pseudomonas aeruginosa [4]": {"system": "Pseudomonas aeruginosa", "experiment": "Antimicrobial activity against CDJ-positive and AlgU-negative Pseudomonas aeruginosa K2443", "type": "functional"}, "Pseudomonas aeruginosa [5]": {"system": "Pseudomonas aeruginosa", "experiment": "Induction of mexCD-oprJ expression in Pseudomonas aeruginosa PAO1 K767 at 2.5 ug/ml after 2.5 hrs by semiquantitative RT-PCR", "type": "functional, organism-based"}, "Pseudomonas aeruginosa [6]": {"system": "Pseudomonas aeruginosa", "experiment": "Induction of PmexCD-oprJ-lacZ expression in Pseudomonas aeruginosa K2899 at 3.1 ug/ml by beta-galactosidase reporter assay", "type": "functional, organism-based"}, "Pseudomonas aeruginosa [7]": {"system": "Pseudomonas aeruginosa", "experiment": "Induction of PmexCD-oprJ-lacZ expression in Pseudomonas aeruginosa K2899 at 16 ug/ml by beta-galactosidase reporter assay", "type": "functional, organism-based"}, "Pseudomonas aeruginosa [8]": {"system": "Pseudomonas aeruginosa", "experiment": "Induction of mexCD-oprJ expression in Pseudomonas aeruginosa K2895 harboring plasmid pMMB206", "type": "functional, organism-based"}, "Pseudomonas aeruginosa [9]": {"system": "Pseudomonas aeruginosa", "experiment": "Induction of mexCD-oprJ expression in AlgU-positive and NfxB-negative Pseudomonas aeruginosa K1536", "type": "functional, organism-based"}, "Pseudomonas aeruginosa [10]": {"system": "Pseudomonas aeruginosa", "experiment": "Antimicrobial activity against NfxB-negative and AlgU-positive Pseudomonas aeruginosa K1536", "type": "functional"}, "Pseudomonas aeruginosa [11]": {"system": "Pseudomonas aeruginosa", "experiment": "Antimicrobial activity against NfxB- and AlgU-negative Pseudomonas aeruginosa K2895", "type": "functional"}, "Pseudomonas aeruginosa [12]": {"system": "Pseudomonas aeruginosa", "experiment": "Induction of PmexCD-oprJ-lacZ expression in Pseudomonas aeruginosa K2899 at 1.25 ug/ml by beta-galactosidase reporter assay", "type": "functional, organism-based"}, "Pseudomonas aeruginosa [13]": {"system": "Pseudomonas aeruginosa", "experiment": "Antimicrobial activity against CDJ-positive and AlgU-negative Pseudomonas aeruginosa K2443 harboring plasmid pMMB206", "type": "functional"}, "Pseudomonas aeruginosa [14]": {"system": "Pseudomonas aeruginosa", "experiment": "Antimicrobial activity against CDJ -positive Pseudomonas aeruginosa K2889", "type": "functional", "how_it_was_run": "(§1)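 Broth susceptibility testing of P. aeruginosa strains in LB at 37°C. Strains are defined by mexCD-oprJ status (CDJ+ means present and CHX-inducible but not expressed untreated; CDJ− means deleted) and by algU status.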"}, "Pseudomonas aeruginosa [15]": {"system": "Pseudomonas aeruginosa", "experiment": "Antimicrobial activity against CDJ and AlgU-negative Pseudomonas aeruginosa K2898", "type": "functional", "how_it_was_run": "as §1"}, "Pseudomonas aeruginosa [16]": {"system": "Pseudomonas aeruginosa", "experiment": "Antimicrobial activity against CDJ and AlgU-positive Pseudomonas aeruginosa K1542", "type": "functional"}, "Pseudomonas aeruginosa [17]": {"system": "Pseudomonas aeruginosa", "experiment": "Induction of PmexCD-oprJ-lacZ expression in Pseudomonas aeruginosa K2899 at 11.6 ug/ml by beta-galactosidase reporter assay", "type": "functional, organism-based"}, "Pseudomonas aeruginosa [18]": {"system": "Pseudomonas aeruginosa", "experiment": "Induction of mexCD-oprJ expression in AlgU and NfxB-positive Pseudomonas aeruginosa K767", "type": "functional, organism-based"}, "Pseudomonas aeruginosa [19]": {"system": "Pseudomonas aeruginosa", "experiment": "Antimicrobial activity against NfxB-and AglU-negative Pseudomonas aeruginosa K2895 harboring plasmid pMMB206 carrying AlgU gene", "type": "functional"}, "Pseudomonas aeruginosa [20]": {"system": "Pseudomonas aeruginosa", "experiment": "Induction of PmexCD-oprJ-lacZ expression in AlgU-negative Pseudomonas aeruginosa K2901 at 11.6 ug/ml by beta-galactosidase reporter assay", "type": "functional, organism-based"}, "Pseudomonas aeruginosa [21]": {"system": "Pseudomonas aeruginosa", "experiment": "Induction of PmexCD-oprJ-lacZ expression in Pseudomonas aeruginosa K2899 at 0.125 ug/ml by beta-galactosidase reporter assay", "type": "functional, organism-based"}, "Pseudomonas aeruginosa [22]": {"system": "Pseudomonas aeruginosa", "experiment": "Antimicrobial activity against CDJ-negative and AlgU-positive Pseudomonas aeruginosa K2896", "type": "functional"}, "Pseudomonas aeruginosa [23]": {"system": "Pseudomonas aeruginosa", "experiment": "Induction of PmexCD-oprJ-lacZ expression in AlgU-negative Pseudomonas aeruginosa K2901 at 3.1 ug/ml by beta-galactosidase reporter assay", "type": "functional, organism-based"}, "Pseudomonas aeruginosa [24]": {"system": "Pseudomonas aeruginosa", "experiment": "Antimicrobial activity against CDJ and AlgU-positive Pseudomonas aeruginosa K767", "type": "functional"}, "Pseudomonas aeruginosa [25]": {"system": "Pseudomonas aeruginosa", "experiment": "Antimicrobial activity against NfxB- and AlgU-negative Pseudomonas aeruginosa K2895 harboring plasmid pMMB206", "type": "functional"}, "Pseudomonas aeruginosa [26]": {"system": "Pseudomonas aeruginosa", "experiment": "Induction of mexCD-oprJ expression in AlgU-negative and NfxB-negative Pseudomonas aeruginosa K2895"}, "Pseudomonas aeruginosa [27]": {"system": "Pseudomonas aeruginosa", "experiment": "Induction of PmexCD-oprJ-lacZ expression in AlgU-negative Pseudomonas aeruginosa K2901 at 8 ug/ml by beta-galactosidase reporter assay", "type": "functional, organism-based"}, "Pseudomonas aeruginosa [28]": {"system": "Pseudomonas aeruginosa", "experiment": "Induction of mexCD-oprJ expression in mexB and mexXY deficient and AlgU-negative Pseudomonas aeruginosa K2897 at 0.33 ug/ml by semiquantitative RT-PCR", "type": "functional, organism-based"}, "Pseudomonas aeruginosa [29]": {"system": "Pseudomonas aeruginosa", "experiment": "Antimicrobial activity against CDJ -negative Pseudomonas aeruginosa K2891", "type": "functional"}, "Pseudomonas aeruginosa [30]": {"system": "Pseudomonas aeruginosa", "experiment": "Induction of PmexCD-oprJ-lacZ expression in Pseudomonas aeruginosa K2899 at 8 ug/ml by beta-galactosidase reporter assay", "type": "functional, organism-based"}, "Pseudomonas aeruginosa [31]": {"system": "Pseudomonas aeruginosa", "experiment": "Antimicrobial activity against CDJ-positive and AlgU-negative Pseudomonas aeruginosa K2897", "type": "functional", "how_it_was_run": "as §1"}, "Pseudomonas aeruginosa [32]": {"system": "Pseudomonas aeruginosa", "experiment": "Induction of PmexCD-oprJ-lacZ expression in AlgU-negative Pseudomonas aeruginosa K2901 at 0.16 ug/ml by beta-galactosidase reporter assay", "type": "functional, organism-based"}, "Pseudomonas aeruginosa [33]": {"system": "Pseudomonas aeruginosa", "experiment": "Induction of PmexCD-oprJ-lacZ expression in AlgU-negative Pseudomonas aeruginosa K2901 at 16 ug/ml by beta-galactosidase reporter assay", "type": "functional, organism-based"}, "Pseudomonas aeruginosa [34]": {"system": "Pseudomonas aeruginosa", "experiment": "Induction of PmexCD-oprJ-lacZ expression in AlgU-negative Pseudomonas aeruginosa K2901 at 15 ug/ml by beta-galactosidase reporter assay", "type": "functional, organism-based"}, "Pseudomonas aeruginosa [35]": {"system": "Pseudomonas aeruginosa", "experiment": "Antimicrobial activity against CDJ-positive and AlgU-negative Pseudomonas aeruginosa K2443 harboring plasmid pMMB206 carrying AlgU gene", "type": "functional"}, "Pseudomonas aeruginosa [36]": {"system": "Pseudomonas aeruginosa", "experiment": "Induction of mexCD-oprJ expression in mexB and mexXY deficient and AlgU-positive Pseudomonas aeruginosa K1542 at 2.5 ug/ml by semiquantitative RT-PCR", "type": "functional, organism-based"}, "Pseudomonas aeruginosa [37]": {"system": "Pseudomonas aeruginosa", "experiment": "Antimicrobial activity against CDJ-negative and AlgU-positive Pseudomonas aeruginosa K1521", "type": "functional", "how_it_was_run": "as §1"}, "Pseudomonas aeruginosa [38]": {"system": "Pseudomonas aeruginosa", "experiment": "Induction of PmexCD-oprJ-lacZ expression in Pseudomonas aeruginosa K2899 at 15 ug/ml by beta-galactosidase reporter assay", "type": "functional, organism-based"}, "Pseudomonas aeruginosa [39]": {"system": "Pseudomonas aeruginosa", "experiment": "Induction of PmexCD-oprJ-lacZ expression in AlgU-negative Pseudomonas aeruginosa K2901 at 0.125 ug/ml by beta-galactosidase reporter assay", "type": "functional, organism-based"}}, "note": "The source made the active and inactive calls. The rule behind the calls is not given here.", "data": [{"compound": "CETRIMIDE", "values": [{"measurement": "Activity", "setting": "Pseudomonas aeruginosa [1]", "result": "Active"}]}, {"compound": "CCCCC(CC)CNC(=N)NC(=N)NCCCCCCNC(=N)NC(=N)NCC(CC)CCCC", "note": "(centres undefined)", "values": [{"measurement": "Activity", "setting": "Pseudomonas aeruginosa [2]", "result": "Active"}]}, {"compound": "N=C(NCCCCCCNC(=N)NC(=N)Nc1ccc(Cl)cc1)NC(=N)Nc1ccc(Cl)cc1", "note": "[CHLORHEXIDINE]", "values": [{"measurement": "Activity", "setting": "Pseudomonas aeruginosa [3]", "result": "Active"}, {"measurement": "MIC", "setting": "Pseudomonas aeruginosa [4]", "result": 2.5, "unit": "µg/mL"}, {"measurement": "Activity", "setting": "Pseudomonas aeruginosa [5]", "result": "Active"}, {"measurement": "Activity", "setting": "Pseudomonas aeruginosa [6]", "result": "Active"}, {"measurement": "Activity", "setting": "Pseudomonas aeruginosa [7]", "result": "Active"}, {"measurement": "Activity", "setting": "Pseudomonas aeruginosa [8]", "result": "Active"}, {"measurement": "Activity", "setting": "Pseudomonas aeruginosa [9]", "result": "Active"}, {"measurement": "MIC", "setting": "Pseudomonas aeruginosa [10]", "result": 20, "unit": "µg/mL"}, {"measurement": "MIC", "setting": "Pseudomonas aeruginosa [11]", "result": 2.5, "unit": "µg/mL"}, {"measurement": "Activity", "setting": "Pseudomonas aeruginosa [12]", "result": "Active"}, {"measurement": "MIC", "setting": "Pseudomonas aeruginosa [13]", "result": 2.5, "unit": "µg/mL"}, {"measurement": "MIC", "setting": "Pseudomonas aeruginosa [14]", "result": "> 50", "unit": "µg/mL"}, {"measurement": "MIC", "setting": "Pseudomonas aeruginosa [15]", "result": 0.625, "unit": "µg/mL"}, {"measurement": "MIC", "setting": "Pseudomonas aeruginosa [16]", "result": 10, "unit": "µg/mL"}, {"measurement": "Activity", "setting": "Pseudomonas aeruginosa [17]", "result": "Active"}, {"measurement": "Activity", "setting": "Pseudomonas aeruginosa [18]", "result": "Active"}, {"measurement": "MIC", "setting": "Pseudomonas aeruginosa [19]", "result": 20, "unit": "µg/mL"}, {"measurement": "Activity", "setting": "Pseudomonas aeruginosa [20]", "result": "Active"}, {"measurement": "Activity", "setting": "Pseudomonas aeruginosa [21]", "result": "Active"}, {"measurement": "MIC", "setting": "Pseudomonas aeruginosa [22]", "result": 2.5, "unit": "µg/mL"}, {"measurement": "Activity", "setting": "Pseudomonas aeruginosa [23]", "result": "Active"}, {"measurement": "MIC", "setting": "Pseudomonas aeruginosa [24]", "result": 10, "unit": "µg/mL"}, {"measurement": "MIC", "setting": "Pseudomonas aeruginosa [25]", "result": 2.5, "unit": "µg/mL"}, {"measurement": "Activity", "setting": "Pseudomonas aeruginosa [26]", "result": "Active"}, {"measurement": "Activity", "setting": "Pseudomonas aeruginosa [27]", "result": "Active"}, {"measurement": "Activity", "setting": "Pseudomonas aeruginosa [28]", "result": "Active"}, {"measurement": "MIC", "setting": "Pseudomonas aeruginosa [29]", "result": 10, "unit": "µg/mL"}, {"measurement": "Activity", "setting": "Pseudomonas aeruginosa [30]", "result": "Active"}, {"measurement": "MIC", "setting": "Pseudomonas aeruginosa [31]", "result": 1.25, "unit": "µg/mL"}, {"measurement": "Activity", "setting": "Pseudomonas aeruginosa [32]", "result": "Active"}, {"measurement": "Activity", "setting": "Pseudomonas aeruginosa [33]", "result": "Active"}, {"measurement": "Activity", "setting": "Pseudomonas aeruginosa [34]", "result": "Active"}, {"measurement": "MIC", "setting": "Pseudomonas aeruginosa [35]", "result": 10, "unit": "µg/mL"}, {"measurement": "Activity", "setting": "Pseudomonas aeruginosa [36]", "result": "Active"}, {"measurement": "MIC", "setting": "Pseudomonas aeruginosa [37]", "result": 5, "unit": "µg/mL"}, {"measurement": "Activity", "setting": "Pseudomonas aeruginosa [38]", "result": "Active"}, {"measurement": "Activity", "setting": "Pseudomonas aeruginosa [39]", "result": "Active"}]}]}
